This note sets out measurements from ChEMBL document CHEMBL3352499, “One pot three components microwave assisted and conventional synthesis of new 3-(4-chloro-2-hydroxyphenyl)-2-(substituted) thiazolidin-4-one as antimicrobial agents” (Bioorg Med Chem Lett, 2014).

For assay [1], the system named is Staphylococcus aureus. Kind of assay: Bactericidal activity against Staphylococcus aureus NCIM-2901 after 72 hrs by two fold serial macrodilution technique. The settings on record: NCIM-2901, 72 h. It is filed as functional. Put shortly: (§1)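 Serial subcultivation followed 72 h of exposure to compounds dissolved in saline containing 5% DMSO. MBC/MFC was the lowest concentration with no visible growth, taken as 99.5% killing of the original inoculum. Runs were in triplicate, with the mean reading used.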

In assay [2] the test system is Bacillus subtilis. Kind of assay: Bactericidal activity against Bacillus subtilis NCIM-2063 after 72 hrs by two fold serial macrodilution technique. It counts as functional. The settings on record: NCIM-2063, 72 h. Put shortly:
as §1

For assay [3], the system named is Staphylococcus aureus. Kind of assay: Antimicrobial activity against Staphylococcus aureus NCIM-2901 after 20 hrs by two fold serial macrodilution technique. It counts as functional. The settings on record: NCIM-2901, 20 h. Put shortly: (§2)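 Serial macrodilution in 96-well microtiter plates. Compounds were dissolved in saline (0.8% NaCl) containing 5% DMSO, and strains were incubated with a range of concentrations for 20 h at 37 °C on a rotary shaker (160 rpm). MIC was the lowest concentration without growth. Runs were in triplicate, with the mean taken. The negative control was 5% DMSO.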

The test system of assay [4] is Cryptococcus neoformans. Kind of assay: Antimicrobial activity against Cryptococcus neoformans NCIM-3378 after 20 hrs by two fold serial macrodilution technique. It counts as functional. The settings on record: NCIM-3378, 20 h.
The test system of assay [5] is Aspergillus flavus. Kind of assay: Fungicidal activity against Aspergillus flavus NCIM-539 after 48 to 72 hrs by two fold serial macrodilution technique. It is filed as functional. Put shortly:
as §1

The subject of assay [6] is Escherichia coli. Kind of assay: Antimicrobial activity against Escherichia coli NCIM-2256 after 20 hrs by two fold serial macrodilution technique. It is filed as functional. The settings on record: NCIM-2256, 20 h. Put shortly:
as §2

The next assay deals with HeLa. The assay is described as follows: Cytotoxicity against human HeLa cells by SRB method. It is filed as cell-based. An outline of the steps: (§3)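 SRB colorimetric growth assay. IC50, in µM, was the concentration inhibiting cell growth by 50% relative to untreated control cells. Runs were in triplicate in three independent experiments, with means reported. The positive control was doxorubicin.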
On the technique in general: In SRB staining, fixed cells bind dye roughly in proportion to their protein.

Assay [7] concerns Bacillus subtilis. The assay is described as follows: Antimicrobial activity against Bacillus subtilis NCIM-2063 after 20 hrs by two fold serial macrodilution technique. It counts as functional. The settings on record: NCIM-2063, 20 h. Put shortly: as §2
Assay [8] deals with Aspergillus flavus. Kind of assay: Antimicrobial activity against Aspergillus flavus NCIM-539 after 20 hrs by two fold serial macrodilution technique. It is filed as functional. The conditions noted are these: NCIM-539, 20 h.
Assay [9] deals with Aspergillus niger. The assay is described as follows: Fungicidal activity against Aspergillus niger NCIM-1196 after 48 to 72 hrs by two fold serial macrodilution technique. It counts as functional. An outline of the steps:
as §1

The test system of assay [10] is Salmonella typhimurium. Kind of assay: Antimicrobial activity against […] after 20 hrs by two fold serial macrodilution technique. It counts as functional, Salmonella enterica subsp. enterica serovar Typhimurium. The settings on record: Salmonella enterica. Put shortly: as §2
For assay [11], the system named is Salmonella typhimurium. The assay is described as follows: Bactericidal activity against […] after 72 hrs by two fold serial macrodilution technique. It counts as functional, Salmonella enterica subsp. enterica serovar Typhimurium. The conditions noted are these: Salmonella enterica. Put shortly:
as §1

For assay [12], the system named is Candida albicans. The assay is described as follows: Fungicidal activity against Candida albicans NCIM-3471 after 48 to 72 hrs by two fold serial macrodilution technique. It counts as functional. An outline of the steps: as §1
Assay [13] relates to Aspergillus niger. Kind of assay: Antimicrobial activity against Aspergillus niger NCIM-1196 after 20 hrs by two fold serial macrodilution technique. It counts as functional. The conditions noted are these: NCIM-1196, 20 h.
The subject of a further assay is MCF7. The assay is described as follows: Cytotoxicity against human MCF7 cells by SRB method. It counts as cell-based. An outline of the steps: as §3
In assay [14] the test system is Candida albicans. Kind of assay: Antimicrobial activity against Candida albicans NCIM-3471 after 20 hrs by two fold serial macrodilution technique. It counts as functional. The settings on record: NCIM-3471, 20 h.
The test system of assay [15] is Escherichia coli. Kind of assay: Bactericidal activity against Escherichia coli NCIM-2256 after 72 hrs by two fold serial macrodilution technique. It counts as functional. The settings on record: NCIM-2256, 72 h. An outline of the steps: as §1
Assay [16] has as its system Cryptococcus neoformans. Kind of assay: Fungicidal activity against Cryptococcus neoformans NCIM-3378 after 48 to 72 hrs by two fold serial macrodilution technique. It is filed as functional. Put shortly:
as §1

Structures are written as SMILES. Converted amounts (≈) assume the structure as drawn. Counter-ions that a name gives are not always drawn.

In general, MBC refers to the lowest tested concentration that kills the bacteria rather than only halting them. For orientation: MIC means the lowest concentration that inhibits growth of the organism. Read a high MIC as a less susceptible organism. A word on the MFC: it is the smallest concentration meeting the test's criterion for killing the fungus. A high value points to weaker fungicidal potency. As a reminder, the IC50 is the midpoint of a concentration-inhibition curve. Low values mean greater potency, high ones weaker potency. As for `Cc1ncsc1C1SCC(=O)N1c1ccc(Cl)cc1O` (configuration not stated), the minimum bactericidal concentration (MBC) with Staphylococcus aureus [1] worked out at 20 µg/mL (≈ 61.2 µM); with Bacillus subtilis [2], 55 µg/mL (≈ 168 µM); in the assay with Salmonella typhimurium [11] it was 40 µg/mL (≈ 122 µM); with Escherichia coli [15], 20 µg/mL (≈ 61.2 µM). Further, the minimal inhibitory concentration (MIC) turned out to be 15 µg/mL (≈ 45.9 µM) against Staphylococcus aureus [3]; 55 µg/mL (≈ 168 µM) in the assay with Cryptococcus neoformans [4]; 15 µg/mL (≈ 45.9 µM) in the assay with Escherichia coli [6]; 30 µg/mL (≈ 91.8 µM) with Bacillus subtilis [7]; 3 µg/mL (≈ 9.18 µM) in the assay with Aspergillus flavus [8]; 20 µg/mL (≈ 61.2 µM) against Salmonella typhimurium [10]. In addition, the MIC against Aspergillus niger [13] came out at 80 µg/mL (≈ 245 µM); against Candida albicans [14], 30 µg/mL (≈ 91.8 µM). Besides, the MFC in the assay on Aspergillus flavus [5] was 20 µg/mL (≈ 61.2 µM); against Aspergillus niger [9], 135 µg/mL (≈ 413 µM); against Candida albicans [12], 45 µg/mL (≈ 138 µM). Also, the figures for the IC50 in the assay with HeLa and in the assay with MCF7 were 78.5 µM and 75.7 µM, respectively.

For `N#Cc1ccc(C2SCC(=O)N2c2ccc(Cl)cc2O)cc1` (configuration not stated), the MBC came to 145 µg/mL (≈ 438 µM) against Staphylococcus aureus [1], 140 µg/mL (≈ 423 µM) with Bacillus subtilis [2], 115 µg/mL (≈ 348 µM) against Salmonella typhimurium [11] and 120 µg/mL (≈ 363 µM) against Escherichia coli [15]. Moreover, the MIC was found to be 35 µg/mL (≈ 106 µM) in the assay with Staphylococcus aureus [3]; 85 µg/mL (≈ 257 µM) in the assay with Cryptococcus neoformans [4]; 90 µg/mL (≈ 272 µM) in the assay with Escherichia coli [6]; 100 µg/mL (≈ 302 µM) in the assay on Bacillus subtilis [7]; 60 µg/mL (≈ 181 µM) against Aspergillus flavus [8]; 55 µg/mL (≈ 166 µM) against Salmonella typhimurium [10]. Further, the results for the MIC in the assay with Aspergillus niger [13] and with Candida albicans [14] were 100 µg/mL (≈ 302 µM) and 90 µg/mL (≈ 272 µM), respectively. Moreover, the MFC in the assay on Aspergillus flavus [5] came out at 115 µg/mL (≈ 348 µM); in the assay with Aspergillus niger [9] it was 145 µg/mL (≈ 438 µM); in the assay on Candida albicans [12] it was 140 µg/mL (≈ 423 µM). In addition, the IC50 came out at 83.2 µM in the assay on HeLa and 81.2 µM with MCF7.

For the compound `CC1(C)S[C@@H]2[C@H](NC(=O)[C@H](N)c3ccccc3)C(=O)N2[C@H]1C(=O)O` [AMPICILLIN], the MBC against Staphylococcus aureus [1], in the assay with Bacillus subtilis [2], in the assay on Salmonella typhimurium [11] and in the assay with Escherichia coli [15] was 17.5 µg/mL (≈ 50.1 µM) each time. For the same compound, the minimum inhibitory concentration (MIC) in the assay on Staphylococcus aureus [3], with Escherichia coli [6], against Bacillus subtilis [7] and against Salmonella typhimurium [10] was 12.5 µg/mL (≈ 35.8 µM) throughout.

For `O=C(O)c1cn(C2CC2)c2cc(N3CCNCC3)c(F)cc2c1=O` [CIPROFLOXACIN], the MBC against Staphylococcus aureus [1] was 13 µg/mL (≈ 39.2 µM); in the assay with Bacillus subtilis [2] it was 13 µg/mL (≈ 39.2 µM); in the assay on Salmonella typhimurium [11], 8 µg/mL (≈ 24.1 µM); in the assay with Escherichia coli [15], 8 µg/mL (≈ 24.1 µM). In addition, the MIC is 7.5 µg/mL (≈ 22.6 µM) in the assay on Escherichia coli [6], 6.25 µg/mL (≈ 18.9 µM) in the assay with Bacillus subtilis [7] and 7.5 µg/mL (≈ 22.6 µM) against Salmonella typhimurium [10].

Consider `COc1cccc2c1C(=O)c1c(O)c3c(c(O)c1C2=O)C[C@@](O)(C(=O)CO)C[C@@H]3O[C@H]1C[C@H](N)[C@H](O)[C@H](C)O1` [DOXORUBICIN HYDROCHLORIDE], for which the IC50 in the assay with HeLa and with MCF7 was below 0.1 µM throughout.

As to `OC(Cn1cncn1)(Cn1cncn1)c1ccc(F)cc1F` [FLUCONAZOLE], the MIC with Cryptococcus neoformans [4] turned out to be 6.25 µg/mL (≈ 20.4 µM); with Aspergillus flavus [8], 6.25 µg/mL (≈ 20.4 µM); in the assay on Aspergillus niger [13] it was 6.25 µg/mL (≈ 20.4 µM); with Candida albicans [14], 10 µg/mL (≈ 32.7 µM). For the same compound, the MFC against Aspergillus flavus [5] was 16.5 µg/mL (≈ 53.9 µM); in the assay with Cryptococcus neoformans [16], 16.5 µg/mL (≈ 53.9 µM); against Aspergillus niger [9], 16.5 µg/mL (≈ 53.9 µM); in the assay on Candida albicans [12] it was 22.5 µg/mL (≈ 73.5 µM).

Regarding `Clc1ccc(COC(Cn2ccnc2)c2ccc(Cl)cc2Cl)c(Cl)c1` (configuration not stated) [MICONAZOLE], the MIC in the assay with Cryptococcus neoformans [4], against Aspergillus flavus [8], against Aspergillus niger [13] and against Candida albicans [14] was 3.25 µg/mL (≈ 7.81 µM) in each case. Moreover, the MFC in the assay on Aspergillus flavus [5], in the assay with Cryptococcus neoformans [16], in the assay on Aspergillus niger [9] and in the assay with Candida albicans [12] was 12.5 µg/mL (≈ 30 µM) throughout.
